Experimental data as given in paper PMC5333931 (ACS chemical neuroscience, 2016).

What was measured:
5-HT2A receptors [1] = target: T1, 5-HT2A receptors (Homo sapiens, UniProt P28223); format: cell-based; conditions: 10 µM compound, 1 µM 5-HT, TEVC
5-HT2A receptors [2] = target: T1, 5-HT2A receptors; assay: TEVC, compounds alone; format: cell-based
In short: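 Xenopus oocytes were injected with 2 ng 5-HT2A receptor plus 2 ng GIRK4* and held at 18 °C for 1–4 days. Basal GIRK4* current was taken per trace as the inward current difference with versus without 3 mM BaCl2. Read-out was current inhibition.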

GIRK4* channel = target: T2, GIRK4* channel (Homo sapiens, UniProt P48544, S143T); assay: TEVC, oocytes expressing GIRK4* alone versus GIRK4* and 5-HT2A receptors; format: cell-based; conditions: 50 µM or higher; suggests direct inhibition of GIRK4* channel
T2 sequence (P48544 1-419 S143T): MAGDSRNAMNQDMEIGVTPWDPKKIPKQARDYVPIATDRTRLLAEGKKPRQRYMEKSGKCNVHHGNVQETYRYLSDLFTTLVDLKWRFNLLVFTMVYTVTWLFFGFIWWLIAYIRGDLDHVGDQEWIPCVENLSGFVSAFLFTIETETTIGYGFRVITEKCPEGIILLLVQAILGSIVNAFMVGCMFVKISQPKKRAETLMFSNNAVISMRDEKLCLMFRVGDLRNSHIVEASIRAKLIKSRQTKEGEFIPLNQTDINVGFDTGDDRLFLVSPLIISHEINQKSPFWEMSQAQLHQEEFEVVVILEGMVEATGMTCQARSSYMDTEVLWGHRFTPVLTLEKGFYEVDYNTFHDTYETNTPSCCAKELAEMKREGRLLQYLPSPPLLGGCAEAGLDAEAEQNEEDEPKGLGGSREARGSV

5-HT2A receptors [3] = target: T1, 5-HT2A receptors; assay: [3H]ketanserin competition binding in HEK293 cell membrane preparations; conditions: for fold lower binding affinity than risperidone (1): [3H]ketanserin, HEK293 membranes
5-HT2A receptors [4] = target: T1, 5-HT2A receptors; assay: Intracellular Ca2+ release; format: cell-based
5-HT2 receptor [5] = conditions: 5-HT-induced inositol phosphate production; cited from earlier work
5-HT2 receptor [6] = conditions: rats, drug discrimination; cited from earlier work

T1 sequence (P28223 whole entry): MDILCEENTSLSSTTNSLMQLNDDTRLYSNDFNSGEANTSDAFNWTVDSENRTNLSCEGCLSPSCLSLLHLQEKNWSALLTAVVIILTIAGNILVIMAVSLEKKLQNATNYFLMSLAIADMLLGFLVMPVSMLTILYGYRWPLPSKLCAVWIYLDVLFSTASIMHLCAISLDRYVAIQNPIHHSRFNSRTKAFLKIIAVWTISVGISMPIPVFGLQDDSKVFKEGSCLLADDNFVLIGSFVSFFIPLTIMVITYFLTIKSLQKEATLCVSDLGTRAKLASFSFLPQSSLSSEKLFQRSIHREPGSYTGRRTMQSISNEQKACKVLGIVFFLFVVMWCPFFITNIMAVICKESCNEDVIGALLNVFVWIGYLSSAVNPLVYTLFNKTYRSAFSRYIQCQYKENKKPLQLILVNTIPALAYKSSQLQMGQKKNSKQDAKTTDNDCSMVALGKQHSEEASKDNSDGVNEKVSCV

| Structure (SMILES) | antagonism of 5-HT responses at highest concentration tested (5-HT2A receptors [1]) | concentration yielding significant current inhibition by compound alone (5-HT2A receptors [2]; oocytes, no 5-HT) [µM] | current inhibition in oocytes expressing GIRK4* alone versus GIRK4* and 5-HT2A receptors (GIRK4* channel) | Ki (5-HT2A receptors [3]) [µM] | IC50 (5-HT2A receptors [4]) [µM] | antagonist action in vitro (5-HT2 receptor [5]) | fold lower binding affinity than risperidone (1) (5-HT2A receptors [3]) | agonism of compound alone (5-HT2A receptors [2]; concentrations tested up to 50 µM) | antagonist action in vivo (5-HT2 receptor [6]) | binding affinity relative to risperidone (5-HT2A receptors [3]) |
| --- | --- | --- | --- | --- | --- | --- | --- | --- | --- | --- |
| Cl.Fc1ccc2c(C3CCN(CCCCN4CCCCC4)CC3)noc2c1 [compound 3] | no significant effects | ≥ 5 | no significant differences |  |  |  |  |  |  |  |
| Cl.O=C(CCCN1CCC(c2noc3cc(F)ccc23)CC1)N1CCCCC1 [compound 2, 4-(4-(6-Fluorobenzisoxazol-3-yl)piperidin-1-yl)-1-(piperidin-1-yl)butan-1-one Hydrochloride] |  |  | no significant differences | 0.0398 | 16.7 ± 1.39 |  |  |  |  |  |
| Fc1ccc2c(C3CCNCC3)noc2c1 [compound 5, 6-fluoro-3-(piperidin-4-yl)benzisoxazole] | significant inhibition |  |  |  | 20.1 ± 2.24 | potent 5-HT2 receptor antagonist | 13.5 fold | did not exhibit significant agonism | potent 5-HT2 receptor antagonist |  |
| CN1CCC(c2noc3cc(F)ccc23)CC1.Cl [compound 4, 6-Fluoro-3-(1-methylpiperidin-4-yl)benzisoxazole Hydrochloride] | significant inhibition |  |  |  | 7.4 ± 1.45 |  | 2- to 8 fold |  |  | half that of risperidone |
